Where two headings read alike, the source gives them in different places.
How the values were obtained:
[1] = test system: RVFV (rRVFVΔNSs::Katushka); assay: microbe, parasite or virus in culture; format: cell-based, Rift Valley fever virus
in vitro [2] = conditions: human
ZIKV FB-GWUH-2016 strain [3] = assay: Viability and death of ZIKV-infected RPE cells; format: cell-based, Zika virus; conditions: for SI (minimal selectivity index, CC50/EC50): ZIKV, RPE cells; for EC50: Zika virus, RPE
ZIKV FB-GWUH-2016 strain [4] = assay: ZIKV titer from compound-treated RPE cells, plaque assay on Vero-E6 cells; format: cell-based, Zika virus; conditions: for antiviral activity in repeat experiments: repeated CTG, CTxG and virus titration; for EC50: Zika virus, read-out: EC50 other
Outline: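 Medium for ZIKV infection: DMEM-F12 with 2% FBS, 2 mM L-glutamine, 0.25% sodium bicarbonate and 50 U/ml PenStrep, applied after 24 h growth of ~4 × 10^4 RPE cells/well. Test compound added in seven three-fold dilutions from 30 μM; infection at MOI 1. Media harvested at cytopathic effect (typically 24–72 hpi), serially diluted in PBS, plaque-titrated on Vero-E6 (PFU/ml). EC50 from variable-slope non-linear regression or Hill fit.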

in vitro [5] = conditions: human; remark: listed apart in the source
CHIKV-2SG-NanoLuc [6] = assay: microbe, parasite or virus in culture; format: cell-based, Chikungunya virus; conditions: for EC50: Chikungunya virus, RPE
CHIKV-2SG-NanoLuc [7] = assay: microbe, parasite or virus in culture; format: cell-based, Chikungunya virus
EV1 [8] = assay: microbe, parasite or virus in culture; format: cell-based, Echovirus 1
EV1 [9] = assay: microbe, parasite or virus in culture; format: cell-based, Echovirus 1; conditions: for EC50: read-out: EC50 other
HIV-1 = HIV-1 infection of TZM-bl cells, firefly luciferase under HIV-1 LTR promoter; format: cell-based, Human immunodeficiency virus 1
in vitro [10] = conditions: human; remark: listed apart in the source
[11] = test system: FLUAV (influenza A/WSN/33(H1N1) virus); assay: microbe, parasite or virus in culture; format: cell-based; conditions: for EC50: Influenza A virus, H1N1|WSN, RPE
HSV-1 [12] = assay: Viability and death of HSV-1-infected RPE cells; format: cell-based, Herpes simplex virus 1
[13] = test system: FLUAV (influenza A/WSN/33(H1N1) virus); assay: microbe, parasite or virus in culture; format: cell-based
HSV-1 [14] = assay: HSV-1 titer from compound-treated RPE cells, plaque assay on Vero-E6 cells; format: cell-based, Herpes simplex virus 1; conditions: HSV-1, RPE cells; repeated CTG, CTxG and virus titration
Outline: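 RPE cells (~4 × 10^4/well) grown 24 h, then switched to DMEM-F12 with 0.2% BSA, 2 mM L-glutamine, 0.35% NaHCO3 and 1 μg/mL TPCK-trypsin. Three-fold dilutions of test compound (seven concentrations from 30 μM); HSV-1 infection at MOI 1. Supernatants collected at cytopathic effect (typically 24–72 hpi), serially diluted in PBS, plaqued on Vero-E6 under overlay, fixed; titers as PFU/ml.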

[15] = Enterovirus B, RPE, read-out: EC50 CTxG

Nc1ncn([C@@H]2O[C@H](CO)[C@@H](O)[C@H]2O)c(=O)n1 [Azacitidine]
SI (minimal selectivity index, CC50/EC50) [1]: >9 | screen hit against RVFV [1]: identified | EC50 ([1]; Rift Valley fever virus, A549, read-out: EC50 other): 11.4 µM | CC50 (in vitro [2]): > 100 µM

Nc1ncnc2c([C@@H]3N[C@H](CO)[C@@H](O)[C@H]3O)c[nH]c12 [BCX4430]
SI (minimal selectivity index, CC50/EC50) (ZIKV FB-GWUH-2016 strain [3]): >2 | EC50 (ZIKV FB-GWUH-2016 strain [3]; read-out: EC50 CTG): 18.5 µM | EC50 (ZIKV FB-GWUH-2016 strain [3]; read-out: EC50 CTxG): 2.96 µM | antiviral activity in repeat experiments (ZIKV FB-GWUH-2016 strain [4]; ZIKV, RPE cells): confirmed antiviral activity | EC50 (ZIKV FB-GWUH-2016 strain [4]): 13.1 µM | CC50 (in vitro [5]; CC50 CTG): > 30 µM | CC50 (in vitro [5]; CC50 CTxG): > 30 µM

CCN(CC)CCCC(C)Nc1ccnc2cc(Cl)ccc12 (centres unmarked) [Chloroquine]
SI (minimal selectivity index, CC50/EC50) (CHIKV-2SG-NanoLuc [6]; CHIKV, RPE cells): >2 | EC50 (CHIKV-2SG-NanoLuc [6]; read-out: EC50 CTG): 12.8 µM | EC50 (CHIKV-2SG-NanoLuc [6]; read-out: EC50 CTxG): 9.15 µM | SI (minimal selectivity index, CC50/EC50) (ZIKV FB-GWUH-2016 strain [3]): >4 | EC50 (ZIKV FB-GWUH-2016 strain [3]; read-out: EC50 CTG): 7.25 µM | antiviral activity in repeat experiments (CHIKV-2SG-NanoLuc [7]): confirmed antiviral activity | EC50 (CHIKV-2SG-NanoLuc [7]; Chikungunya virus, RPE, read-out: EC50 other): 16.8 µM | antiviral activity in repeat experiments (ZIKV FB-GWUH-2016 strain [4]; ZIKV, RPE cells): confirmed antiviral activity | CC50 (in vitro [5]; CC50 CTG): > 30 µM | CC50 (in vitro [5]; CC50 CTxG): > 30 µM

CN[C@H]1C(=O)N[C@@H]2Cc3ccc(cc3)Oc3cc4cc(c3O[C@@H]3O[C@H](C(=O)O)[C@@H](O)[C@H](O)[C@H]3NC(=O)CCCCCCCCC(C)C)Oc3ccc(cc3Cl)[C@@H](O)[C@@H]3NC(=O)[C@H](NC(=O)[C@@H]4NC(=O)[C@@H](NC2=O)c2cc(cc(O)c2Cl)Oc2cc1ccc2O)c1ccc(O)c(c1)-c1c(O[C@H]2O[C@H](CO)[C@@H](O)[C@H](O)[C@@H]2O)cc(O)cc1[C@@H](C(=O)NCCCN(C)C)NC3=O [Dalbavancin]
EC50 (EV1 [8]; read-out: EC50 CTG): 3.23 µM | EC50 (EV1 [8]; read-out: EC50 CTxG): 18.7 µM | antiviral activity in repeat experiments (EV1 [9]): confirmed antiviral activity | production of infectious virus particles (EV1 [9]): lowered production of infectious virus particles | EC50 (EV1 [9]): 9.72 µM | CC50 (RPE cells): > 30 µM | cytotoxicity (RPE cells): without detectable cytotoxicity

CCCCOc1cc(C(=O)NCCN(CC)CC)c2ccccc2n1 [Dibucaine]
SI (minimal selectivity index, CC50/EC50) (EV1 [8]): >15 | EC50 (EV1 [8]; [15]): 2.05 µM | antiviral activity in repeat experiments (EV1 [9]): confirmed antiviral activity | EC50 (EV1 [9]; Enterovirus B): 0.96 µM | CC50 (in vitro [5]; CC50 CTG): > 30 µM | CC50 (in vitro [5]; CC50 CTxG): > 30 µM

O=C1[C@H](CC[C@H](O)c2ccc(F)cc2)[C@@H](c2ccc(O)cc2)N1c1ccc(F)cc1 [Ezetimibe]
SI (minimal selectivity index, CC50/EC50) (ZIKV FB-GWUH-2016 strain [3]): >333 | EC50 (ZIKV FB-GWUH-2016 strain [3]; read-out: EC50 CTxG): 0.09 µM | screen hit against RVFV [1]: identified | SI (minimal selectivity index, CC50/EC50) (HIV-1; HIV-1, TZM-bl cells): >2 | primary screen hit against HIV-1 (HIV-1; HIV-1, TZM-bl cells): anti-HIV-1 agents | validation of anti-HIV-1 hit (HIV-1; HIV-1, TZM-bl cells, validation experiment): confirmed | EC50 (HIV-1; Human immunodeficiency virus 1, TZM-bl, read-out: EC50 other): 13.2 µM | CC50 (in vitro [10]): > 30 µM | production of infectious virus particles (ZIKV FB-GWUH-2016 strain [4]; ZIKV, RPE cells): lowered production of infectious virus particles | antiviral activity in repeat experiments (ZIKV FB-GWUH-2016 strain [4]; ZIKV, RPE cells): confirmed antiviral activity | CC50 (in vitro [5]; CC50 CTG): > 30 µM | CC50 (in vitro [5]; CC50 CTxG): > 30 µM | cytotoxicity (RPE cells): without detectable cytotoxicity

CNCCC(Oc1ccc(C(F)(F)F)cc1)c1ccccc1 (centres unmarked) [Fluoxatine]
CC50 (in vitro [5]; CC50 CTG): 4.02 µM | CC50 (in vitro [5]; CC50 CTxG): 7.33 µM

Nc1ccn([C@@H]2O[C@H](CO)[C@@H](O)C2(F)F)c(=O)n1 [Gemcitabine]
SI (minimal selectivity index, CC50/EC50) (ZIKV FB-GWUH-2016 strain [3]): 23 | EC50 (ZIKV FB-GWUH-2016 strain [3]; read-out: EC50 CTG): 0.92 µM | EC50 (ZIKV FB-GWUH-2016 strain [3]; read-out: EC50 CTxG): 0.07 µM | SI (minimal selectivity index, CC50/EC50) (EV1 [8]): >4 | EC50 (EV1 [8]; [15]): 0.08 µM | SI (minimal selectivity index, CC50/EC50) [11]: >29 | EC50 ([11]; read-out: EC50 CTG): 0.25 µM | EC50 ([11]; read-out: EC50 CTxG): 1.02 µM | SI (minimal selectivity index, CC50/EC50) (HSV-1 [12]; HSV-1, RPE cells): >500 | EC50 (HSV-1 [12]; Human alphaherpesvirus 1, RPE, read-out: EC50 CTG): 0.05 µM | antiviral activity in repeat experiments [13]: confirmed antiviral activity | EC50 ([13]; Influenza A virus, H1N1|WSN, read-out: EC50 other): 0.89 µM | antiviral activity in repeat experiments (EV1 [9]): confirmed antiviral activity | EC50 (EV1 [9]; Enterovirus B): 6.96 µM | antiviral activity in repeat experiments (ZIKV FB-GWUH-2016 strain [4]; ZIKV, RPE cells): confirmed antiviral activity | CC50 (in vitro [5]; CC50 CTG): > 30 µM | CC50 (in vitro [5]; CC50 CTxG): > 30 µM | CC50 (RPE cells; human): 21.8 µM | antiviral activity in repeat experiments (HSV-1 [14]): confirmed antiviral activity

CCN(CCO)CCCC(C)Nc1ccnc2cc(Cl)ccc12 (centres unmarked) [Hydroxychloroquine]
SI (minimal selectivity index, CC50/EC50) (ZIKV FB-GWUH-2016 strain [3]): >1 | EC50 (ZIKV FB-GWUH-2016 strain [3]; read-out: EC50 CTG): 23 µM | EC50 (ZIKV FB-GWUH-2016 strain [3]; read-out: EC50 CTxG): 0.06 µM | antiviral activity in repeat experiments (ZIKV FB-GWUH-2016 strain [4]; ZIKV, RPE cells): confirmed antiviral activity | CC50 (in vitro [5]; CC50 CTG): > 30 µM | CC50 (in vitro [5]; CC50 CTxG): > 30 µM

Cc1cccc(C)c1OCC(=O)N[C@@H](Cc1ccccc1)[C@@H](O)C[C@H](Cc1ccccc1)NC(=O)[C@H](C(C)C)N1CCCNC1=O [Lopinavir]
SI (minimal selectivity index, CC50/EC50) (ZIKV FB-GWUH-2016 strain [3]): >1 | EC50 (ZIKV FB-GWUH-2016 strain [3]; read-out: EC50 CTG): 12 µM | antiviral activity in repeat experiments (ZIKV FB-GWUH-2016 strain [4]; ZIKV, RPE cells): confirmed antiviral activity | EC50 (ZIKV FB-GWUH-2016 strain [4]): 24.1 µM | CC50 (in vitro [5]; CC50 CTG): > 30 µM | CC50 (in vitro [5]; CC50 CTxG): > 30 µM

Source: article PMC7113852 (Antiviral Research, 2018)
